Measured values reported in ChEMBL document CHEMBL1152395, “Scuteflorins A and B, dihydropyranocoumarins from Scutellaria lateriflora” (J Nat Prod, 2009).
Active and inactive are the calls of the source. The calls are words filed in the database; no cut-off is given here.

Legend:
KB = assay: Cytotoxicity against human KB cells upto 50 uM by neutral red assay; format: functional, cell-based
Summary of the method: (§1)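 Neutral red uptake assay. Purified compounds were tested up to 50 μM and the methanol extract up to 50 μg/mL. The panel was normal Vero monkey kidney fibroblasts and LLC-PK11 pig kidney epithelial cells, plus solid tumour lines HepG2, SK-MEL, KB, BT-549 and SK-OV-3.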

SW1353 [1] = assay: Antiinflammatory activity in PMA-stimulated human SW1353 cells assessed as inhibition of NF-kappaB activation; format: functional, cell-based
Summary of the method: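 SW1353 cells were stimulated with PMA, and inhibition of NF-κB-mediated transcription was scored as IC50. Parthenolide was the positive control. Specificity was checked against a Sp-1-dependent luciferase control plasmid.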

SK-OV-3 = assay: Cytotoxicity against human SKOV3 cells upto 50 uM by neutral red assay; format: functional, cell-based; summary of the method: as §1
HepG2 = assay: Cytotoxicity against human HepG2 cells upto 50 uM by neutral red assay; format: functional, cell-based; summary of the method: as §1
SK-MEL = assay: Cytotoxicity against human SK-MEL cells upto 50 uM by neutral red assay; format: functional, cell-based; summary of the method: as §1
[2] = Cytotoxicity against pig LLC-PK11 cells upto 50 uM by neutral red assay; format: cell-based, Sus scrofa; summary of the method: as §1
SW1353 [3] = assay: Cytotoxicity against human SW1353 cells by neutral red assay; format: cell-based
HL-60 [4] = assay: Antioxidant activity in human HL60 cells assessed as inhibition of relative oxygen species generation by DCFH-DA method; format: functional, cell-based
Summary of the method: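 Intracellular reactive oxygen species generation was measured in myelomonocytic HL-60 cells by the DCFH-DA method. IC50 values were derived, and vitamin C served as positive control. Cytotoxicity in HL-60 cells was checked up to 62.5 μM within this assay.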

[5] = molecular target: Transcription factor Sp1 (Homo sapiens) (UniProt P08047); assay: Inhibition of SP1-dependent luciferase expression
Chain of Transcription factor Sp1 (Homo sapiens) (P08047 whole entry): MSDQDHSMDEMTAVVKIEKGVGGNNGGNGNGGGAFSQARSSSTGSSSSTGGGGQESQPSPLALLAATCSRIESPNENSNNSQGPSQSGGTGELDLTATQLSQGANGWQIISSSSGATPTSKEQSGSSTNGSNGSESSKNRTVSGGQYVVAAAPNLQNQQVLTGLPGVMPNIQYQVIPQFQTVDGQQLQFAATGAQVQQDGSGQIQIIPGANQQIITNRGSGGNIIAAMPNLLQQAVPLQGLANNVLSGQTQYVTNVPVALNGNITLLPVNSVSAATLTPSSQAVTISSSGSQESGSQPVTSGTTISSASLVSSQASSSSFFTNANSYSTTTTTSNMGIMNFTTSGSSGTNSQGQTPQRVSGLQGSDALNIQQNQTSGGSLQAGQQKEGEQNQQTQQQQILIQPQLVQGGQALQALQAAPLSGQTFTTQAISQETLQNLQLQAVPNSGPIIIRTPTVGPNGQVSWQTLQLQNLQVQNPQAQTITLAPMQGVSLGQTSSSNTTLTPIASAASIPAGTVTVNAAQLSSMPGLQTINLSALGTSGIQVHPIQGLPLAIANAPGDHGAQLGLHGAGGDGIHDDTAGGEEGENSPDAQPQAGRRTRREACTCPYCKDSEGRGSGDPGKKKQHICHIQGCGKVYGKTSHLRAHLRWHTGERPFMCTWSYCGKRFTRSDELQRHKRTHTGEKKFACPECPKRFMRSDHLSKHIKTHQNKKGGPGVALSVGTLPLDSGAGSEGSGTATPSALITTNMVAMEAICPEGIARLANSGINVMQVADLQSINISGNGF
Summary of the method: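 Counter-screen in SW1353 cells for inhibition of luciferase expression from a control plasmid driven by Sp-1. It runs alongside the PMA-induced NF-κB transcription assay to exclude nonspecific or cytotoxic effects.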

Vero = assay: Cytotoxicity against african green monkey Vero cells upto 50 uM by neutral red assay; format: cell-based; conditions: chlorocebus sabaeus; summary of the method: as §1
BT-549 = assay: Cytotoxicity against human BT549 cells upto 50 uM by neutral red assay; format: functional, cell-based; summary of the method: as §1
HL-60 [6] = assay: Cytotoxicity against human HL60 cells by neutral red assay; format: cell-based

Compound | Activity (KB) | IC50 (SW1353 [1]) [µM] | Activity (SK-OV-3) | Activity (HepG2) | Activity (SK-MEL) | Activity [2] | Activity (SW1353 [3]) | IC50 (HL-60 [4]; hl-60) | Activity [5] | Activity (Vero) | Activity (BT-549) | IC50 (HL-60 [4]; Homo sapiens, HL-60, read-out: IC50) [µM] | Activity (HL-60 [6])
COc1c(O)cc2oc(-c3ccccc3)cc(=O)c2c1O [OROXYLIN A] | inactive | > 50 | inactive | inactive | inactive | Non-toxic | Non-toxic | Not Active | inactive | Non-toxic | inactive |  | 
C=C1C(=O)O[C@@H]2C3O[C@]3(C)CC/C=C(\C)CC[C@@H]12 (some centres not stated) |  | 4.1 |  |  |  |  |  |  |  |  |  |  | 
COc1ccccc1-c1cc(=O)c2c(O)cc(O)c(OC)c2o1 | inactive |  | inactive | inactive | inactive | Non-toxic | Non-toxic |  | inactive | Non-toxic | inactive |  | 
C/C=C(/C)C(=O)O[C@H]1C(=O)c2cc3ccc(=O)oc3cc2OC1(C)C [SCUTEFLORIN B] | inactive |  | inactive | inactive | inactive | Non-toxic | Non-toxic |  | inactive | Non-toxic | inactive |  | 
CC1(C)CC[C@]2(C(=O)O)CC[C@]3(C)C(=CC[C@@H]4[C@@]5(C)CC[C@@H](O)[C@](C)(CO)[C@@H]5CC[C@]43C)[C@@H]2C1 [SCUTELLARIC ACID] | inactive |  | inactive | inactive | inactive | Non-toxic | Non-toxic |  | inactive | Non-toxic | inactive |  | 
CC[C@H](CC[C@@H](C)[C@H]1CC[C@H]2[C@@H]3CC=C4C[C@@H](O[C@@H]5O[C@H](CO)[C@@H](O)[C@H](O)[C@H]5O)CC[C@]4(C)[C@H]3CC[C@]12C)C(C)C [SITOGLUSIDE] | inactive |  | inactive | inactive | inactive | Non-toxic | Non-toxic |  | inactive | Non-toxic | inactive |  | 
CC(C)=CC(=O)O[C@H]1Cc2cc3ccc(=O)oc3cc2OC1(C)C [DECURSIN] | inactive |  | inactive | inactive | inactive | Non-toxic | Non-toxic |  | inactive | Non-toxic | inactive |  | 
O=C1O[C@H]([C@@H](O)CO)C(O)=C1O [ASCORBIC ACID] |  |  |  |  |  |  |  |  |  |  |  | 0.01 | 
CCCCCCCCCCCCCCCC(=O)O [PALMITIC ACID] | inactive |  | inactive | inactive | inactive | Non-toxic | Non-toxic |  | inactive | Non-toxic | inactive |  | 
C[C@@H]1CC[C@]2(C(=O)O)CC[C@]3(C)C(=CC[C@@H]4[C@@]5(C)CC[C@H](O)C(C)(C)[C@@H]5CC[C@]43C)[C@@H]2[C@]1(C)O [POMOLIC ACID] | inactive |  | inactive | inactive | inactive | Non-toxic | Non-toxic |  | inactive | Non-toxic | inactive |  | 
COc1c(O)cc2c(c1O)C(=O)C[C@@H](c1ccccc1)O2 [DIHYDROOROXYLIN A] | inactive |  | inactive | inactive | inactive | Non-toxic | Non-toxic |  | inactive | Non-toxic | inactive |  | 
C=C(C)[C@@H]1CC[C@]2(C)CC[C@]3(C)[C@H](CC[C@@H]4[C@@]5(C)CC[C@H](O)C(C)(C)[C@@H]5CC[C@]43C)[C@@H]12 [LUPEOL] | inactive |  | inactive | inactive | inactive | Non-toxic | Non-toxic |  | inactive | Non-toxic | inactive |  | 
CC(C)=CC(=O)O[C@H]1C(=O)c2cc3ccc(=O)oc3cc2OC1(C)C [SCUTEFLORIN A] | inactive |  | inactive | inactive | inactive | Non-toxic | Non-toxic |  | inactive | Non-toxic | inactive |  | 
O=C1C[C@@H](c2ccccc2)Oc2cc(O)cc(O)c21 [PINOCEMBRIN] | inactive |  | inactive | inactive | inactive | Non-toxic | Non-toxic |  | inactive | Non-toxic | inactive |  | 
COc1c(O)cc(O)c2c(=O)cc(-c3ccccc3)oc12 [WOGONIN] | inactive | 39 | inactive | inactive | inactive | Non-toxic | Non-toxic |  | inactive | Non-toxic | inactive |  | Not Active
O=c1cc(-c2ccccc2)oc2cc(O)cc(O)c12 [CHRYSIN] | inactive | 33 | inactive | inactive | inactive | Non-toxic | Non-toxic | Not Active | inactive | Non-toxic | inactive |  | 
CC[C@H](CC[C@@H](C)[C@H]1CC[C@H]2[C@@H]3CC=C4C[C@@H](O)CC[C@]4(C)[C@H]3CC[C@]12C)C(C)C [BETA-SITOSTEROL] | inactive |  | inactive | inactive | inactive | Non-toxic | Non-toxic |  | inactive | Non-toxic | inactive |  | 
C[C@H]1[C@H](C)CC[C@]2(C(=O)O)CC[C@]3(C)C(=CC[C@@H]4[C@@]5(C)CC[C@H](O)C(C)(C)[C@@H]5CC[C@]43C)[C@H]12 [URSOLIC ACID] | inactive |  | inactive | inactive | inactive | Non-toxic | Non-toxic |  | inactive | Non-toxic | inactive |  | 
